Tested on: HUVEC
Assay: Inhibitory activity against human umbilical vein endothelial cells (HUVEC) was assayed using MTT colorimetric proliferation assay
Format: functional, cell-based
How it was run: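 HUVEC grown in EGM-2 medium with growth factor, seeded at 10,000 cells/well and left 4 h to adhere. Test compounds diluted in the medium were added. Incubation in a 5% CO₂ humidified atmosphere, then viability read by MTT colorimetric proliferation assay. Growth inhibition reported as IC50.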

Row | SMILES | IC50 [µM]
1 | C[C@@H]1[C@@H]2CC[C@@H](C)[C@@H]3CCC4(C)OO[C@@]23[C@H](O[C@@H]1S(=O)(=O)c1ccccc1)O4 (single isomer, unassigned) | 18.2
2 | C[C@H]1[C@@H](Oc2ccccc2)O[C@@H]2OC3(C)CC[C@H]4[C@H](C)CC[C@@H]1[C@@]24OO3 (single isomer, unassigned) | 33.8
3 | C[C@H]1[C@H](Oc2ccccc2)O[C@@H]2OC3(C)CC[C@H]4[C@H](C)CC[C@@H]1[C@@]24OO3 (single isomer, unassigned) | 31
4 | CC(=O)S[C@H]1O[C@@H]2O[C@]3(C)CC[C@H]4[C@H](C)CC[C@@H]([C@H]1C)[C@@]24OO3 | 4.56
5 | C[C@H]1[C@@H](O)O[C@@H]2O[C@@]3(C)CC[C@H]4[C@H](C)CC[C@@H]1[C@@]24OO3 [ARTENIMOL] | 8.91
6 | C[C@H]1[C@@H]2CC[C@@H](C)[C@@H]3CCC4(C)OO[C@@]23[C@H](O[C@@H]1S(=O)(=O)c1ccccc1)O4 (single isomer, unassigned) | 1.74
7 | CCO[C@H]1O[C@@H]2O[C@@]3(C)CC[C@H]4[C@H](C)CC[C@@H]([C@H]1C)[C@@]24OO3 [ARTEMOTIL] | > 50
8 | C[C@H]1[C@@H](Sc2ccccc2)O[C@@H]2OC3(C)CC[C@H]4[C@H](C)CC[C@@H]1[C@@]24OO3 (single isomer, unassigned) | 5.24
9 | C[C@H]1[C@@H](Sc2ccccc2)O[C@@H]2OC3(C)CC[C@H]4[C@H](C)CC[C@@H]1[C@@]24O3 (single isomer, unassigned) | > 50
10 | C[C@H]1[C@H](Sc2ccccc2)O[C@@H]2OC3(C)CC[C@H]4[C@H](C)CC[C@@H]1[C@@]24OO3 (single isomer, unassigned) | 0.93
11 | C[C@@H]1[C@@H]2CC[C@@H](C)[C@@H]3CCC4(C)O[C@@H](O[C@@H]1S(=O)(=O)c1ccccc1)[C@]23O4 (single isomer, unassigned) | > 50
12 | C[C@@H]1CC[C@H]2[C@@H](C)C(=O)O[C@@H]3O[C@@]4(C)CC[C@@H]1[C@]32O4 [DEOXYARTEMISININ] | > 50
13 | C[C@@H]1CC[C@H]2[C@@H](C)C(=O)O[C@@H]3O[C@@]4(C)CC[C@@H]1[C@]32OO4 [ARTEMISININ] | > 50
14 | C[C@H]1[C@H](S)O[C@@H]2OC3(C)CC[C@H]4[C@H](C)CC[C@@H]1[C@@]24OO3 (single isomer, unassigned) | 1.29
15 | C[C@H]1[C@H](S(=O)(=O)c2ccccc2)O[C@@H]2OC3(C)CC[C@H]4[C@H](C)CC[C@@H]1[C@@]24OO3 (single isomer, unassigned) | 12.8

— ChEMBL document CHEMBL1136311, “Growth inhibition activity of thioacetal artemisinin derivatives against human umbilical vein endothelial cells” (Bioorg Med Chem Lett, 2003)
